By IC50 is commonly meant the concentration that inhibits the measured activity by half.

The nature of assay [1]: Cytotoxicity against human U937 cells assessed as growth inhibition after 24 hrs by MTT assay. The note with it: U-937, 24 h.
A further assay relates to THP-1. Nature of the assay: Cytotoxicity against human THP1 cells assessed as growth inhibition after 24 hrs by MTT assay. The note with it: THP-1, 24 h. Background: Tetrazolium assays rely on reduction of a dye to a coloured formazan, in cell work by metabolically active cells.
The next assay has as its system A549. Put plainly: Cytotoxicity against human A549 cells assessed as growth inhibition after 24 hrs by MTT assay. Conditions: A549, 24 h.
The test system of assay [2] is MCF7. Nature of the assay: Cytotoxicity against human MCF7 cells assessed as growth inhibition after 24 hrs by MTT assay. The note with it: MCF7, 24 h.
The test system of assay [3] is U-937. Nature of the assay: Ratio of etoposide IC50 to compound IC50 for human U937 cells assessed as growth inhibition after 24 hrs by MTT assay.
Assay [4] deals with MCF7. Nature of the assay: Ratio of etoposide IC50 to compound IC50 for human MCF7 cells assessed as growth inhibition after 24 hrs by MTT assay.
For assay [5], the system named is U-937. Put plainly: Cytotoxicity against human U937 cells assessed as shrinkage in cell size at IC50 by light microscopy. It counts as functional, cell-based. The gist of the method:
(§1)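 U937 cells were exposed to one concentration per derivative and examined by light microscopy at 400X against untreated controls with intact cells. Cells were scored for shrinkage in cell size, nuclear condensation and formation of apoptotic bodies.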

Assay [6] deals with U-937. Put plainly: Cytotoxicity against human U937 cells assessed as nuclear condensation at IC50 by light microscopy. The format is functional, cell-based. Summed up: as §1
Assay [7] concerns U-937. Put plainly: Cytotoxicity against human U937 cells assessed as formation of apoptotic bodies at IC50 by light microscopy. The format is functional, cell-based. The gist of the method:
as §1

Converted amounts (≈) assume the structure as drawn. The source made the active and inactive calls. The rule behind the calls is not given here.

For `O=C1N(Cc2ccccc2Cl)c2ccc(Cl)cc2C1(O)c1c[nH]c2ccc(Br)cc12` (centres undefined), the IC50 is 5.31 µg/mL (≈ 10.6 µM) in assay [1], 6.12 µg/mL (≈ 12.2 µM) in the assay on THP-1, 16.5 µg/mL (≈ 32.9 µM) in the assay on A549 and 21.3 µg/mL (≈ 42.3 µM) in the assay on MCF7 [2]. For the same compound, the “Ratio IC50” value in the assay on U-937 [3] was 0.5.

Take `O=C1Nc2ccc(I)cc2C1(O)c1c[nH]c2ccc(F)cc12` (centres undefined): the values for the IC50 in the assay with THP-1 and with A549 were 62.4 µg/mL (≈ 153 µM) and 43.7 µg/mL (≈ 107 µM), respectively.

Take `O=C1N(Cc2ccccc2Cl)c2ccc(Cl)cc2C1(O)c1c[nH]c2ccccc12` (centres undefined): the IC50 amounted to 4.89 µg/mL (≈ 11.6 µM) in [1], 7.01 µg/mL (≈ 16.6 µM) in the assay with THP-1, 15.8 µg/mL (≈ 37.2 µM) in the assay with A549 and 20.6 µg/mL (≈ 48.7 µM) with MCF7 [2]. For the same compound, the “Ratio IC50” value in the assay on U-937 [3] worked out at 0.5.

Regarding `O=C1Nc2ccc(OC(F)(F)F)cc2C1(O)c1c[nH]c2ccccc12` (centres undefined), the figures for the IC50 (in assay [1]; in the assay on THP-1; in the assay on MCF7 [2]) were 16.8 µg/mL (≈ 48.2 µM), 13.7 µg/mL (≈ 39.4 µM) and 71.5 µg/mL (≈ 205 µM), respectively.

As to `COc1ccc2[nH]cc(C3(O)C(=O)Nc4ccc(I)cc43)c2c1` (centres undefined), in the assay on THP-1, the IC50 worked out at 69.2 µg/mL (≈ 165 µM).

On to `O=C1Nc2ccc(Br)cc2C1(O)c1c[nH]c2ccccc12` (centres undefined), for which the half-inhibitory concentration (IC50) in [1] is 19.3 µg/mL (≈ 56.2 µM); in the assay on A549, 72.5 µg/mL (≈ 211 µM).

For `COc1cc([C@@H]2c3cc4c(cc3[C@@H](O[C@@H]3O[C@@H]5CO[C@@H](C)O[C@H]5[C@H](O)[C@H]3O)[C@H]3COC(=O)[C@H]23)OCO4)cc(OC)c1O` [ETOPOSIDE], the figures for the IC50 (in [1]; in the assay on A549; with MCF7 [2]) were 6.14 µg/mL (≈ 10.4 µM), 10.7 µg/mL (≈ 18.2 µM) and 17.8 µg/mL (≈ 30.2 µM), respectively.

Consider `COc1ccc2[nH]cc(C3(O)C(=O)Nc4ccc(Cl)cc43)c2c1` (centres undefined), for which, in assay [1], the IC50 stood at 39.8 µg/mL (≈ 121 µM).

`O=C1Nc2ccc(I)cc2C1(O)c1c[nH]c2ccccc12` (centres undefined): the IC50 in assay [1] came to 21.6 µg/mL (≈ 55.3 µM).

With `O=C1Nc2ccc(Br)cc2C1(O)c1c[nH]c2ccc(Br)cc12` (centres undefined), the IC50 stood at 43.3 µg/mL (≈ 103 µM) in [1], 86.1 µg/mL (≈ 204 µM) in the assay on THP-1, 25.1 µg/mL (≈ 59.5 µM) in the assay on A549 and 68.7 µg/mL (≈ 163 µM) with MCF7 [2].

Consider `O=C1N(Cc2ccccc2Cl)c2ccccc2C1(O)c1c[nH]c2ccccc12` (centres undefined), for which the IC50 in assay [1] turned out to be 15 µg/mL (≈ 38.5 µM); in the assay with THP-1 it was 6.97 µg/mL (≈ 17.9 µM); in the assay with A549 it was 28.1 µg/mL (≈ 72.4 µM); with MCF7 [2] it was 39.3 µg/mL (≈ 101 µM).

Consider `CN1C(=O)C(O)(c2c[nH]c3ccccc23)c2ccccc21` (centres undefined), for which the IC50 in the assay with MCF7 [2] was determined as 49 µg/mL (≈ 176 µM).

Regarding `O=C1Nc2ccc(OC(F)(F)F)cc2C1(O)c1c[nH]c2ccc(Br)cc12` (centres undefined), the IC50 in the assay with A549 was 13 µg/mL (≈ 30.4 µM); in the assay on MCF7 [2] it was 5.47 µg/mL (≈ 12.8 µM). Also, in the assay on MCF7 [4], the “Ratio IC50” value stood at 1.

Turning to `O=C1Nc2ccc(Cl)cc2C1(O)c1c[nH]c2ccc(Br)cc12` (centres undefined), the IC50 in assay [1] came to 25.3 µg/mL (≈ 67 µM); with THP-1, 98.5 µg/mL (≈ 261 µM); in the assay on A549, 19.8 µg/mL (≈ 52.5 µM); in the assay on MCF7 [2] it was 95.5 µg/mL (≈ 253 µM).

Consider `O=C1N(Cc2ccccc2)c2ccc(Cl)cc2C1(O)c1c[nH]c2ccccc12` (centres undefined), for which the result in the assay on U-937 [5], with U-937 [6] and in the assay on U-937 [7] was Active. In addition, the half-maximal inhibitory concentration (IC50) in assay [1] stood at 4.33 µg/mL (≈ 11.1 µM); with THP-1, 5.03 µg/mL (≈ 12.9 µM); in the assay on A549, 18.3 µg/mL (≈ 47.1 µM); in the assay on MCF7 [2], 24 µg/mL (≈ 61.8 µM). For the same compound, the “Ratio IC50” value in the assay on U-937 [3] was 0.5.

On to `COc1ccc2[nH]cc(C3(O)C(=O)N(Cc4ccccc4Cl)c4ccc(Cl)cc43)c2c1` (centres undefined), for which the result in the assay with U-937 [5], in the assay on U-937 [6] and with U-937 [7] was Active. Further, the IC50 in assay [1] was 6.07 µg/mL (≈ 13.4 µM); with THP-1, 4.27 µg/mL (≈ 9.42 µM); with A549, 14.1 µg/mL (≈ 31.1 µM); in the assay with MCF7 [2], 10.8 µg/mL (≈ 23.9 µM). For the same compound, the “Ratio IC50” value with MCF7 [4] was 1; in the assay on U-937 [3], 0.5.

On to `Cc1ccc2[nH]cc(C3(O)C(=O)Nc4ccc(I)cc43)c2c1` (centres undefined), for which the IC50 stood at 23.1 µg/mL (≈ 57.3 µM) in assay [1], 87.1 µg/mL (≈ 216 µM) in the assay on THP-1, 25.2 µg/mL (≈ 62.3 µM) in the assay with A549 and 84.5 µg/mL (≈ 209 µM) with MCF7 [2].

Consider `O=C1N(Cc2ccccc2)c2ccc(Cl)cc2C1(O)c1c[nH]c2ccc(Br)cc12` (centres undefined), for which the result in the assay on U-937 [5], with U-937 [6] and with U-937 [7] was Active. Also, the IC50 in [1] came out at 8.02 µg/mL (≈ 17.1 µM); in the assay with THP-1, 7.12 µg/mL (≈ 15.2 µM); with A549, 13.3 µg/mL (≈ 28.5 µM); with MCF7 [2], 8.64 µg/mL (≈ 18.5 µM). In addition, in the assay on MCF7 [4], the “Ratio IC50” value is on record as 1.

For the compound `O=C1N(Cc2ccccc2Br)c2ccccc2C1(O)c1c[nH]c2ccc(Br)cc12` (centres undefined), the half-maximal inhibitory concentration (IC50) was 14.9 µg/mL (≈ 29.1 µM) in [1], 6.93 µg/mL (≈ 13.5 µM) in the assay on THP-1, 29.8 µg/mL (≈ 58.1 µM) with A549 and 24.7 µg/mL (≈ 48.3 µM) in the assay on MCF7 [2].

`O=C1Nc2ccc(F)cc2C1(O)c1c[nH]c2ccc(Br)cc12` (centres undefined): in the assay with THP-1, the IC50 amounted to 76 µg/mL (≈ 210 µM).

`Cc1ccc2[nH]cc(C3(O)C(=O)Nc4ccc(F)cc43)c2c1` (centres undefined): the IC50 in assay [1] was determined as 35.5 µg/mL (≈ 120 µM).

Take `COc1ccc2[nH]cc(C3(O)C(=O)N(Cc4ccccc4Cl)c4ccccc43)c2c1` (centres undefined): the IC50 in assay [1] stood at 7.6 µg/mL (≈ 18.1 µM); in the assay with THP-1, 5.6 µg/mL (≈ 13.4 µM); with A549, 33.1 µg/mL (≈ 79 µM); in the assay on MCF7 [2], 13.4 µg/mL (≈ 32.1 µM). Besides, the “Ratio IC50” value in the assay on MCF7 [4] came to 1.

As for `Cc1ccc2c(c1)C(O)(c1c[nH]c3ccccc13)C(=O)N2` (centres undefined), in assay [1], the IC50 was 83.4 µg/mL (≈ 300 µM).

Consider `O=C1N(Cc2ccccc2)c2ccccc2C1(O)c1c[nH]c2ccccc12` (centres undefined), for which the IC50 came out at 43 µg/mL (≈ 121 µM) in assay [1], 64.5 µg/mL (≈ 182 µM) in the assay with THP-1 and 22.8 µg/mL (≈ 64.2 µM) in the assay on A549.

Regarding `COc1ccc2[nH]cc(C3(O)C(=O)Nc4ccc(F)cc43)c2c1` (centres undefined), the IC50 in assay [1] worked out at 55.9 µg/mL (≈ 179 µM).

`O=C1N(Cc2ccccc2Cl)c2ccccc2C1(O)c1c[nH]c2ccc(Br)cc12` (centres undefined): the IC50 in assay [1] came to 7.16 µg/mL (≈ 15.3 µM); with THP-1, 7.37 µg/mL (≈ 15.8 µM); with A549, 16.2 µg/mL (≈ 34.5 µM); in the assay with MCF7 [2], 22.3 µg/mL (≈ 47.7 µM).

Consider `O=C1N(Cc2ccccc2)c2ccccc2C1(O)c1c[nH]c2ccc(Br)cc12` (centres undefined), for which the concentration for half-maximal inhibition (IC50) in [1] was 17.1 µg/mL (≈ 39.4 µM); in the assay with THP-1, 14.2 µg/mL (≈ 32.7 µM); in the assay on A549, 25.1 µg/mL (≈ 57.9 µM); in the assay with MCF7 [2], 31.2 µg/mL (≈ 72.1 µM).

Turning to `O=C1N(Cc2ccc(Br)cc2)c2ccc(Cl)cc2C1(O)c1c[nH]c2ccc(Br)cc12` (centres undefined), the IC50 in assay [1] came to 12.2 µg/mL (≈ 22.2 µM); with THP-1, 6.06 µg/mL (≈ 11.1 µM); with A549, 18.4 µg/mL (≈ 33.6 µM); with MCF7 [2] it was 20.4 µg/mL (≈ 37.3 µM).

Turning to `O=C1Nc2ccc(Cl)cc2C1(O)c1c[nH]c2ccccc12` (centres undefined), in [1], the IC50 turned out to be 19.8 µg/mL (≈ 66.3 µM).

With `O=C1Nc2ccc(F)cc2C1(O)c1c[nH]c2ccccc12` (centres undefined), in assay [1], the IC50 turned out to be 43.7 µg/mL (≈ 155 µM).

On to `O=C1Nc2c(Cl)cccc2C1(O)c1c[nH]c2ccccc12` (centres undefined), for which the IC50 in the assay with THP-1 worked out at 86.1 µg/mL (≈ 288 µM).

These data come from ChEMBL document CHEMBL3351539, “"On water" expedient synthesis of 3-indolyl-3-hydroxy oxindole derivatives and their anticancer activity in vitro” (Eur J Med Chem, 2014).
